In ChEMBL document CHEMBL3244072, “Synthesis and antiviral and enzymatic studies of certain 3-deazaguanines and their imidazolecarboxamide precursors” (J Med Chem, 1978):
Activity calls are given as the source filed them. The rule behind the calls is not given here.

Columns and labels:
[1] = tested on: KB; test: Antiviral activity against Adenovirus type 3 infected in human KB cells assessed as inhibition of virus-induced cytopathic effect after 72 hrs relative to control; type: functional, cell-based; conditions: Human adenovirus 3
How it was run: (§1)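 Cell monolayers (18-24 h) infected with 320 CCID50 of virus; compound added within 15 min at half-log dilutions from 1000 to 1 μg/mL. After 72 h at 37 °C, CPE and cytotoxicity scored microscopically (0-4). Virus rating = sum of (control CPE − treated CPE) over drug levels, halved at any level showing toxicity.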

[2] = tested on: Human alphaherpesvirus 1; test: Antiviral activity against HSV1 infected in human KB cells assessed as inhibition of virus-induced cytopathic effect after 72 hrs relative to control; type: functional, organism-based; how it was run: as §1
[3] = tested on: Human alphaherpesvirus 2; test: Antiviral activity against HSV2 infected in human KB cells assessed as inhibition of virus-induced cytopathic effect after 72 hrs relative to control; type: functional, organism-based; how it was run: as §1
[4] = tested on: Vaccinia virus; test: Antiviral activity against Vaccinia virus infected in human KB cells assessed as inhibition of virus-induced cytopathic effect after 72 hrs relative to control; type: functional, organism-based; conditions: Orthopoxvirus vaccinia; how it was run: as §1
[5] = tested on: Human respirovirus 3; test: Antiviral activity against Parainfluenza virus 3 infected in human KB cells assessed as inhibition of virus-induced cytopathic effect after 72 hrs relative to control; type: functional, organism-based; how it was run: as §1
[6] = tested on: KB; test: Antiviral activity against Rhinovirus type 13 infected in human KB cells assessed as inhibition of virus-induced cytopathic effect after 72 hrs relative to control; type: functional, cell-based; conditions: Human rhinovirus A13; how it was run: as §1
[7] = tested on: Ehrlich; test: Inhibition of adenine nucleotide biosynthesis in mouse EAC assessed as [14C]hypoxanthine incorporation at 1 mM after 60 mins by TLC analysis; type: functional; conditions: 1 h
How it was run: (§2)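 Ehrlich ascites tumor cells (about 6 × 10^6 cells/mL) preincubated 20 min at 37 °C with or without 1 mM compound. [14C]hypoxanthine (55 μCi/μmol) then added to 0.1 mM final for 60 min. Label in adenine or guanine nucleotides of the acid-soluble fraction measured by TLC; inhibition calculated against untreated cells.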

[8] = tested on: Ehrlich; test: Inhibition of guanine nucleotide biosynthesis in mouse EAC assessed as [14C]hypoxanthine incorporation at 1 mM after 60 mins by TLC analysis; type: functional; conditions: 1 h; how it was run: as §2
[9] = tested on: Escherichia coli; test: Antimicrobial activity against Escherichia coli at 0.0025 to 0.125 umol/mL by broth microdilution method; type: functional, organism-based
How it was run: (§3)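 Broth dilution in defined medium against clinical isolates of each organism.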

[10] = tested on: Escherichia coli; test: Inhibition of Escherichia coli IMP dehydrogenase assessed as ratio of compound concentration for 50% inhibition of enzyme activity to 1.7 to 3 x 10^-5 M of substrate concentration
How it was run: (§4)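 Enzymes partially purified from Escherichia coli B. Substrate at 1.7-3.0 × 10^-5 M. Value is the ratio of inhibitor concentration giving 50% inhibition to substrate concentration.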

[11] = tested on: Escherichia coli; test: Inhibition of Escherichia coli adenylosuccinate synthetase assessed as ratio of compound concentration for 50% inhibition of enzyme activity to 1.7 to 3 x 10^-5 M of substrate concentration; how it was run: as §4
[12] = tested on: Candida albicans; test: Antimicrobial activity against Candida albicans at 0.4 umol/mL by broth microdilution method; type: functional, organism-based; how it was run: as §3
[13] = tested on: Epidermophyton floccosum; test: Antimicrobial activity against Epidermophyton floccosum at 0.4 umol/mL by broth microdilution method; type: functional, organism-based; how it was run: as §3
[14] = tested on: Microsporum canis; test: Antimicrobial activity against Microsporum canis at 0.4 umol/mL by broth microdilution method; type: functional, organism-based; how it was run: as §3
[15] = tested on: Pseudomonas aeruginosa; test: Antimicrobial activity against Pseudomonas aeruginosa at 0.4 umol/mL by broth microdilution method; type: functional, organism-based; how it was run: as §3
[16] = tested on: Staphylococcus aureus; test: Antimicrobial activity against Staphylococcus aureus at 0.4 umol/mL by broth microdilution method; type: functional, organism-based; how it was run: as §3
[17] = tested on: Trichophyton mentagrophytes; test: Antimicrobial activity against Trichophyton mentagrophytes at 0.4 umol/mL by broth microdilution method; type: functional, organism-based; how it was run: as §3
[18] = tested on: Influenza B virus; test: Antiviral activity against Influenza B virus Lee infected in Swiss-Webster mouse assessed as host mean survival days at 100 mg/kg, po qd for 9 days; type: functional, B/Lee/1940
[19] = tested on: Influenza B virus; test: Antiviral activity against Influenza B virus Lee infected in Swiss-Webster mouse assessed as host mean survival days at 50 mg/kg, po qd for 9 days; type: functional, B/Lee/1940
[20] = tested on: Influenza B virus; test: Antiviral activity against Influenza B virus Lee infected in Swiss-Webster mouse assessed as host mean survival days at 12.5 mg/kg, po qd for 9 days; type: functional, B/Lee/1940
[21] = tested on: Influenza B virus; test: Antiviral activity against Influenza B virus Lee infected in Swiss-Webster mouse assessed as host mean survival days at 40 mg/kg, po qd for 9 days; type: functional, B/Lee/1940
[22] = tested on: Influenza B virus; test: Antiviral activity against Influenza B virus Lee infected in Swiss-Webster mouse assessed as host mean survival days at 10 mg/kg, po qd for 9 days; type: functional, B/Lee/1940
[23] = tested on: Influenza B virus; test: Antiviral activity against Influenza B virus Lee infected in Swiss-Webster mouse assessed as host mean survival days at 2.5 mg/kg, po qd for 9 days; type: functional, B/Lee/1940
[24] = target: Bifunctional purine biosynthesis protein ATIC (Homo sapiens) (UniProt P31939); test: Inhibition of Escherichia coli IMP cyclohydrolase (unknown origin) assessed as ratio of compound concentration for 50% inhibition of enzyme activity to 1.7 to 3 x 10^-5 M of substrate concentration; how it was run: as §4
[25] = tested on: Mus musculus; test: Toxicity in Influenza B virus Lee infected Swiss-Webster mouse assessed as mortality at 100 mg/kg, po qd for 9 days; type: organism-based; set-up: dose 100 mg/kg, route oral; conditions: in vivo, 216 h
[26] = tested on: Mus musculus; test: Toxicity in Influenza B virus Lee infected Swiss-Webster mouse assessed as mortality at 50 mg/kg, po qd for 9 days; type: organism-based; set-up: dose 50 mg/kg, route oral; conditions: in vivo, 216 h
[27] = tested on: Mus musculus; test: Toxicity in Influenza B virus Lee infected Swiss-Webster mouse assessed as mortality at 12.5 mg/kg, po qd for 9 days; type: organism-based; set-up: dose 12.5 mg/kg, route oral; conditions: in vivo, 216 h
[28] = tested on: Influenza B virus; test: Antiviral activity against Influenza B virus Lee infected in Swiss-Webster mouse assessed as host mean survival days at 3.1 mg/kg, po qd for 9 days; type: functional, B/Lee/1940

Chain of Bifunctional purine biosynthesis protein ATIC (Homo sapiens) (P31939 whole entry, looked up): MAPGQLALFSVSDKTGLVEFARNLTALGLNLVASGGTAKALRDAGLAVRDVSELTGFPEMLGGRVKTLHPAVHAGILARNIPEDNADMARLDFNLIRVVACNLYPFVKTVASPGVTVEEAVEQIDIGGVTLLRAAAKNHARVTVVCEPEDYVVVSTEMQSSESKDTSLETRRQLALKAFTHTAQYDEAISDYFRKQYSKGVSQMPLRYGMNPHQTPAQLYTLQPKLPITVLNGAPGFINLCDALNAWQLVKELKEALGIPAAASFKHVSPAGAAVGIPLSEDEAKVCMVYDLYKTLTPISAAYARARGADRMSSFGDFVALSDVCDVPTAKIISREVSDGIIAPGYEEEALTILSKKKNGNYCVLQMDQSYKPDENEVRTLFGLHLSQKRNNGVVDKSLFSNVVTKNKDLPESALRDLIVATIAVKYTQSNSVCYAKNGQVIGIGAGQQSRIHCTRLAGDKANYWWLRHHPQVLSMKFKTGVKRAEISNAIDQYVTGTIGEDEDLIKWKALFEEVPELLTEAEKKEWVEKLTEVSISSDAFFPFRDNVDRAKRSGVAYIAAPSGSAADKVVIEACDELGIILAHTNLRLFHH

Compound	Activity [1]	Activity [2]	Activity [3]	Activity [4]	Activity [5]	Activity [6]	inhibition at 1000 µM [7] [%]	inhibition at 1000 µM [8] [%]	Activity [12]	Activity [13]	Activity [14]	Activity [15]	Activity [16]	Activity [17]	further results
NC(=O)c1ncn([C@@H]2O[C@H](CO)[C@@H](O)[C@H]2O)n1 [RIBAVIRIN]	Active	Active	Active	Active	Active	Active	14	65							
Nc1cc2ncn([C@@H]3O[C@H](CO)[C@@H](O)[C@H]3O)c2c(=O)[nH]1															Activity [9]: Active
Nc1cc2c(ncn2[C@@H]2O[C@H](COP(=O)(O)O)[C@@H](O)[C@H]2O)c(=O)[nH]1	Active	Active	Active	Active	Active	Active	18	68	inactive	inactive	inactive	inactive	inactive	inactive	Ratio [10]: 0.068; Ratio [11]: 20
Nc1cc2ncn(C3CCCCO3)c2c(=O)[nH]1 (configuration not stated)		Active			inactive	Active			inactive	inactive	inactive	inactive	inactive	inactive	
C[C@H]1O[C@@H](n2cnc3c(=O)[nH]c(N)cc32)[C@H](O)[C@@H]1O		Active			inactive	inactive			inactive	inactive	inactive	inactive	inactive	inactive	
N#CCc1c(C(N)=O)ncn1[C@@H]1O[C@H](CO)[C@@H](O)[C@H]1O		Active	Active	inactive	inactive	inactive	6	11	inactive	inactive	inactive	inactive	inactive	inactive	Time [18]: >0.3 days; Time [19]: 0.118 days; Time [20]: >0.3 days
Nc1cc2c(ncn2[C@@H]2O[C@H](CO)[C@@H](O)[C@H]2O)c(=O)[nH]1	Active	Active	Active	Active	Active	Active	24	38	inactive	inactive	inactive	inactive	inactive	inactive	Time [21]: >0.3 days; Time [22]: >0.3 days; Time [23]: 0.118 days
Nc1cc2[nH]cnc2c(=O)[nH]1 [DEZAGUANINE]	Active	Active	Active	Active	Active	Active	20	40	inactive	inactive	inactive	inactive	inactive	inactive	Time [21]: 0.23 days; Time [22]: >0.3 days; Activity [9]: Active
NC(=O)c1ncn([C@@H]2O[C@H](COP(=O)(O)O)[C@@H](O)[C@H]2O)n1															Ratio [10]: 0.016; Ratio [11]: 160; Ratio [24]: 0.46
COC(=O)c1ncn(C2CCCCO2)c1CC#N (configuration not stated)									inactive	inactive	inactive	inactive	inactive	inactive	Time [20]: >0.3 days
N#CCc1[nH]cnc1C(N)=O	Active	Active			Active	Active	8	39	inactive	inactive	inactive	inactive	inactive	inactive	Activity [25]: Non-toxic; Activity [26]: Non-toxic; Activity [27]: Non-toxic; Time [18]: 0.118 days; Time [19]: >0.3 days; Time [20]: >0.3 days; Time [28]: 0.23 days
